From ChEMBL document CHEMBL2346587, “Design, synthesis, and evaluation of a water-soluble antofine analogue with high antiproliferative and antitumor activity” (Bioorg Med Chem, 2013)
Converted amounts (≈) assume the structure as drawn.

Tests used:
A549 [1] = assay: Cytotoxicity against human paclitaxel-resistant A549 cells after 72 hrs by SRB assay; assay type: functional, cell-based; conditions: A549, 72 h
Outline: (§1)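 SRB growth assay: 5 × 10^3 cells/well exposed to a concentration series for 72 h; fixed in 10% TCA 30 min at 4 °C, stained with 0.4% SRB in 1% acetic acid 30 min, dye dissolved in 10 mM Tris pH 10.0, absorbance at 515 nm. Viability relative to vehicle control; IC50 by non-linear regression; at least three experiments. A549-Pa is a paclitaxel-resistant A549 subline.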

[2] = Thermodynamic solubility of the compound in 1:1 mixture of phosphate buffer:ethanol; assay type: physicochemical
SK-HEP1 = assay: Cytotoxicity against human SKHEP1 cells after 72 hrs by SRB assay; assay type: functional, cell-based; conditions: SK-HEP1, 72 h; outline: as §1
SNU-638 = assay: Cytotoxicity against human SNU638 cells after 72 hrs by SRB assay; assay type: functional, cell-based; conditions: SNU-638, 72 h; outline: as §1
[3] = molecular target: ATP-dependent translocase ABCB1 (Homo sapiens, UniProt P08183); assay: Inhibition of P-gp activity in human paclitaxel-resistant A549 cells assessed as rhodamine 123 accumulation at 10 nM after 72 hrs by FACS analysis (reference value: 14.4 %); assay type: cell-based; parameters: scale not given: the % may be the effect or the level left; conditions: a549, 72 h, 0.01 µM
Sequence of ATP-dependent translocase ABCB1 (P08183 whole entry): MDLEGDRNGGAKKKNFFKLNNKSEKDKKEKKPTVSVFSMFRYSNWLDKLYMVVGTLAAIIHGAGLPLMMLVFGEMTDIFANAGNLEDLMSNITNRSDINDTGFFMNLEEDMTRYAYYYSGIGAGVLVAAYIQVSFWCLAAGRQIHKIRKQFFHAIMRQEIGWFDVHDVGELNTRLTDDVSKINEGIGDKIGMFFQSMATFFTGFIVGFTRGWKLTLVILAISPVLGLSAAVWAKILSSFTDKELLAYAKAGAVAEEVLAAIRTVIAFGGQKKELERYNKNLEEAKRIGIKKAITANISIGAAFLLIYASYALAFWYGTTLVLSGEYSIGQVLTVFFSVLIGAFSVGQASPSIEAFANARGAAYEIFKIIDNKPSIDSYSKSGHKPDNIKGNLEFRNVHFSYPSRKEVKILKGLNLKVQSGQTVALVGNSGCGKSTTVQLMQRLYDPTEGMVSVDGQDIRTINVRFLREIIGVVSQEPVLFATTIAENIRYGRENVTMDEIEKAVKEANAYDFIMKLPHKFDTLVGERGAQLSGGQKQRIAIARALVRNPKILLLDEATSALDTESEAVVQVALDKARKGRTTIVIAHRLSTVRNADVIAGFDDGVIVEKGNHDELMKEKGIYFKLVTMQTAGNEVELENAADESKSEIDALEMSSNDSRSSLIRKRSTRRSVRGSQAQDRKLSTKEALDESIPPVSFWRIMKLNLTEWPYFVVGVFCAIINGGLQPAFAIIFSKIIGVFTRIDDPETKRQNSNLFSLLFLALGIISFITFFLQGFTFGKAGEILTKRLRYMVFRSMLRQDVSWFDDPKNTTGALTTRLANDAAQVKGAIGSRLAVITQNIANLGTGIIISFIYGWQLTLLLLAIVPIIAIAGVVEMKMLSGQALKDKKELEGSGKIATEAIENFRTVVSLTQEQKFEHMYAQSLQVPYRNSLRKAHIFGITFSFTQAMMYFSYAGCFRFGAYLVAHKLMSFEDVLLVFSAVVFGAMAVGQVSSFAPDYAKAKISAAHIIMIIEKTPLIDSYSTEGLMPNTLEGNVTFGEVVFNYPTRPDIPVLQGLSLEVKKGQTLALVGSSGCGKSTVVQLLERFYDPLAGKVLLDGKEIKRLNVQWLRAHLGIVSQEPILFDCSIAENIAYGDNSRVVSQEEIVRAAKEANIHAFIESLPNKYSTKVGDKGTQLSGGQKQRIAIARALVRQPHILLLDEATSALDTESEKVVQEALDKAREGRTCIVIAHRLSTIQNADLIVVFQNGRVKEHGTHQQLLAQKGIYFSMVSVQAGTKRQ
Outline: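 Paclitaxel-resistant A549-Pa cells seeded at 1 × 10^5 cells/dish, pretreated with compound for 72 h, then loaded with rhodamine-123 in culture medium at 37 °C, 5% CO2, in the dark for 90 min. Cells were trypsinized, washed twice in ice-cold PBS, and analysed immediately by flow cytometry (488 nm laser; green fluorescence through a 530 nm band-pass filter).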

HCT-116 = assay: Cytotoxicity against human HCT116 cells after 72 hrs by SRB assay; assay type: functional, cell-based; conditions: HCT-116, 72 h; outline: as §1
HCT-15 = assay: Cytotoxicity against human HCT15 cells after 72 hrs by SRB assay; assay type: functional, cell-based; conditions: HCT-15, 72 h; outline: as §1
A549 [4] = assay: Cytotoxicity against human A549 cells after 72 hrs by SRB assay; assay type: functional, cell-based; conditions: A549, 72 h; outline: as §1
[5] = Thermodynamic solubility of the compound in phosphate buffer at pH 7.4; assay type: physicochemical; conditions: read-out: Therm_solubility

SMILES | IC50 (A549 [1]) [nM] | Therm_solubility ([2]; buffer) [µg/mL] | IC50 (SK-HEP1) [nM] | IC50 (SNU-638) [nM] | Activity [3] [%] | IC50 (HCT-116) [nM] | IC50 (HCT-15) [nM] | IC50 (A549 [4]) [nM] | solubility thermodynamic [5] [µg/mL] | solubility thermodynamic ([2]; 1:1 mixture of phosphate buffer:ethanol, read-out: Therm_solubility) [µg/mL]
COc1ccc2c3c(c4cc(OC)c(OC)cc4c2c1)C[C@H]1CCCN1C3 [(-)-ANTOFINE] | 18 | 47 | 8 | 10 | 37.9 | 8 | 13 | 11 | < 1 | –
COc1ccc2c3c(c4cc(OC)c(OC)cc4c2c1)C[C@]1(CO)CCCN1C3 | 3660 | – | 540 | 1490 | – | 800 | 1420 | 2270 | – | –
COc1ccc2c3c(c4cc(OC)c(OC)cc4c2c1)CC1(CO)CCCN1C3 (racemic) | 204 | – | 100 | 92 | – | 53 | 179 | 167 | 656 (≈ 1670 µM) | 1390 (≈ 3540 µM)
COC(=O)C12CCCN1Cc1c(c3cc(OC)c(OC)cc3c3cc(OC)ccc13)C2 (racemic) | > 1000 | – | > 1000 | > 1000 | – | > 1000 | > 1000 | > 1000 | – | –
COc1ccc2c3c(c4cc(OC)c(OC)cc4c2c1)CC1CCCN1C3 (racemic) [(+/-)-ANTOFINE] | 22 | – | 16 | 21 | – | 11 | 25 | 20 | – | –
COc1ccc2c3c(c4cc(OC)c(OC)cc4c2c1)CC1(C(=O)O)CCCN1C3 (racemic) | > 1000 | – | > 1000 | > 1000 | – | > 1000 | > 1000 | > 1000 | – | –
